Source: ChEMBL document CHEMBL1140699, “Stereospecific high-affinity TRPV1 antagonists: chiral N-(2-benzyl-3-pivaloyloxypropyl) 2-[4-(methylsulfonylamino)phenyl]propionamide analogues” (J Med Chem, 2008)
Active and inactive are the calls of the source. The calls are words filed in the database; no cut-off is given here.

Assays:
[1] = molecular target: Transient receptor potential cation channel subfamily V member 1 (Rattus norvegicus) (UniProt O35433); assay: Agonist activity at rat TRPV1 receptor expressed in CHO cells assessed as calcium 45 uptake at 30 uM; assay type: functional, cell-based
Chain of Transient receptor potential cation channel subfamily V member 1 (Rattus norvegicus) (O35433 whole entry): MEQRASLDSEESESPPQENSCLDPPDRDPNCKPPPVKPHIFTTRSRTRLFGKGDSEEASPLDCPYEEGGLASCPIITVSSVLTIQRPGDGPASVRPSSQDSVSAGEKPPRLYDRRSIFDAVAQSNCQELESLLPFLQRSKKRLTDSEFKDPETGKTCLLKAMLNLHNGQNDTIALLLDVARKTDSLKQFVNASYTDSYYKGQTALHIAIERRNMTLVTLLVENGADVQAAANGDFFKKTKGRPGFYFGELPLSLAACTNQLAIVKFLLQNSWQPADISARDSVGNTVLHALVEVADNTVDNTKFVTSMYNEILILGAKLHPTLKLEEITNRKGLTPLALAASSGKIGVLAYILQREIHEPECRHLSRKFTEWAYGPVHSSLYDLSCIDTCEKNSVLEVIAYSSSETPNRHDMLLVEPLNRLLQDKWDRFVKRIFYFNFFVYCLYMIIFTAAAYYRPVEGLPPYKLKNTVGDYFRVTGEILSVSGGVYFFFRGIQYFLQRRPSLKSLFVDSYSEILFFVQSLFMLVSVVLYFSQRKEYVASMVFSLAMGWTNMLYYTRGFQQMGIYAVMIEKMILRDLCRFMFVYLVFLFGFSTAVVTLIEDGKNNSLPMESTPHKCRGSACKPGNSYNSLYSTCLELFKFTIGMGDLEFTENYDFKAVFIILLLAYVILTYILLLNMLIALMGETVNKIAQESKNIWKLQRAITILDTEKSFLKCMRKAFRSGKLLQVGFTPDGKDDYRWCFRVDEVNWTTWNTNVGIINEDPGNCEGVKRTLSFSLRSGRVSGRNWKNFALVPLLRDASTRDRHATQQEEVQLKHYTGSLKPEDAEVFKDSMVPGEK
Procedure, shortened: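 45Ca2+ uptake in CHO cells heterologously expressing rat TRPV1 (CHO/VR1). Compounds tested for agonism at 30 µM and scored as not effective or weakly effective. Results from 1–5 experiments.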

[2] = molecular target: T1, Transient receptor potential cation channel subfamily V member 1 (Rattus norvegicus, UniProt O35433); assay: (§1) Antagonist activity at rat TRPV1 receptor expressed in CHO cells assessed as calcium 45 uptake; assay type: functional, cell-based
T1 sequence (O35433 whole entry): as above

[3] = molecular target: Transient receptor potential cation channel subfamily V member 1 (Rattus norvegicus) (UniProt O35433); assay: Agonist activity at rat TRPV1 receptor expressed in CHO cells assessed as calcium 45 uptake relative to 300 nM capsaicin; assay type: functional, cell-based
[4] = molecular target: Transient receptor potential cation channel subfamily V member 1 (Rattus norvegicus) (UniProt O35433); assay: Antagonist activity at rat TRPV1 receptor expressed in CHO cells assessed as capsaicin-induced calcium 45 uptake; assay type: functional, cell-based; set-up: concentration or dose not given beside the values
Procedure, shortened: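 Chinese hamster ovary cells heterologously expressing rat TRPV1 (CHO/VR1). Compounds were tested as antagonists of 150 nM capsaicin-induced ⁴⁵Ca²⁺ uptake. Antagonism was reported as Ki, with activity scored at 30 µM where potency was low. Results come from 1–5 experiments.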

[5] = molecular target: T1, Transient receptor potential cation channel subfamily V member 1; assay: Displacement of [3H]RTX from rat TRPV1 receptor expressed in CHO cells; assay type: cell-based
Procedure, shortened: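 Competitive binding against [3H]resiniferatoxin in CHO cells heterologously expressing rat TRPV1 (CHO/VR1). Affinity reported as Ki.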

[6] = molecular target: Transient receptor potential cation channel subfamily V member 1 (Rattus norvegicus) (UniProt O35433); assay: as §1; assay type: functional, cell-based

Row | Compound | Activity [1] | further results
1 | Oc1cc2c(cc1O)CN(C(=S)NCCc1ccc(Cl)cc1)CCC2 | inactive | 
2 | C[C@@H](C(=O)NC[C@@H](COC(=O)C(C)(C)C)Cc1ccccc1)c1ccc(NS(C)(=O)=O)c(F)c1 | inactive | 
3 | CC(C)(C)C(=O)OCC(CNC(=S)NCc1ccc(NS(C)(=O)=O)c(F)c1)Cc1ccc(C(C)(C)C)cc1 (configuration not stated) |  | Ki [2]: 52 nM; Activity [3]: 5%
4 | Cc1ccc(CC(CNC(=O)Cc2ccc(NS(C)(=O)=O)c(F)c2)COC(=O)C(C)(C)C)cc1C (configuration not stated) |  | Activity [4]: 71%
5 | Cc1ccc(CC(CNC(=O)C(C)(C)c2ccc(NS(C)(=O)=O)c(F)c2)COC(=O)C(C)(C)C)cc1C (configuration not stated) | inactive | Ki [5]: 280 nM
6 | C[C@H](C(=O)NC[C@H](COC(=O)C(C)(C)C)Cc1ccc(C(C)(C)C)cc1)c1ccc(NS(C)(=O)=O)c(F)c1 | inactive | Ki [5]: 4.12 nM
7 | CC(C(=O)NCC(COC(=O)C(C)(C)C)Cc1ccc(C(C)(C)C)cc1)c1ccc(NS(C)(=O)=O)c(F)c1 (configuration not stated) |  | Activity [4]: 95%; Activity [3]: 8%
8 | Cc1ccc(CC(CNC(=O)C2(c3ccc(NS(C)(=O)=O)cc3)CC2)COC(=O)C(C)(C)C)cc1C (configuration not stated) | inactive | 
9 | Cc1ccc(CC(CNC(=O)C(C)(C)c2ccc(NS(C)(=O)=O)cc2)COC(=O)C(C)(C)C)cc1C (configuration not stated) | inactive | 
10 | Cc1ccc(CC(CNC(=S)NCc2ccc(NS(C)(=O)=O)c(F)c2)COC(=O)C(C)(C)C)cc1C (configuration not stated) | inactive | 
11 | Cc1ccc(CC(CNC(=O)C(C)c2ccc(NS(C)(=O)=O)cc2)COC(=O)C(C)(C)C)cc1C (configuration not stated) | inactive | 
12 | CC(C)(C)C(=O)OCC(CNC(=O)Cc1ccc(NS(C)(=O)=O)c(F)c1)Cc1ccc(C(C)(C)C)cc1 (configuration not stated) |  | Activity [4]: 56%; Ki [2]: 440 nM; Activity [3]: 7%
13 | Cc1ccc(CC(CNC(=O)C2(c3ccc(NS(C)(=O)=O)c(F)c3)CC2)COC(=O)C(C)(C)C)cc1C (configuration not stated) | inactive | 
14 | Cc1ccc(CC(CNC(=O)C(C)c2ccc(NS(C)(=O)=O)c(F)c2)COC(=O)C(C)(C)C)cc1C (configuration not stated) | inactive | 
15 | C[C@H](C(=O)NC[C@@H](COC(=O)C(C)(C)C)Cc1ccccc1)c1ccc(NS(C)(=O)=O)c(F)c1 | inactive | Ki [5]: 16.5 nM
16 | C[C@@H](C(=O)NC[C@H](COC(=O)C(C)(C)C)Cc1ccc(C(C)(C)C)cc1)c1ccc(NS(C)(=O)=O)c(F)c1 | inactive | 
17 | C[C@H](C(=O)NC[C@H](COC(=O)C(C)(C)C)Cc1ccc(C(C)(C)C)cc1)c1ccc(NS(C)(=O)=O)c(Cl)c1 | inactive | 
18 | CC(C(=O)NCC(COC(=O)C(C)(C)C)Cc1ccc(C(C)(C)C)cc1)c1ccc(NS(C)(=O)=O)c(Cl)c1 (configuration not stated) |  | Activity [4]: 61%
19 | COc1cc(C(C)C(=O)NCC(COC(=O)C(C)(C)C)Cc2ccc(C)c(C)c2)ccc1NS(C)(=O)=O (configuration not stated) |  | Activity [4]: 63%; Activity [3]: 10%
20 | C=C(C)[C@]12C[C@@H](C)[C@@]34O[C@](Cc5ccccc5)(O[C@@H]1[C@@H]3C=C(COC(=O)Cc1cc(I)c(O)c(OC)c1)C[C@]1(O)C(=O)C(C)=C[C@@H]41)O2 [IODORESINIFERATOXIN] | inactive | Ki [2]: 12.2 nM; Ki [5]: 0.61 nM
21 | C[C@H](C(=O)NC[C@@H](COC(=O)C(C)(C)C)Cc1ccc(C(C)(C)C)cc1)c1ccc(NS(C)(=O)=O)c(Cl)c1 | inactive | 
22 | CC(C(=O)NCC(COC(=O)C(C)(C)C)Cc1ccc(C(C)(C)C)cc1)c1ccc(NS(C)(=O)=O)cc1 (configuration not stated) | inactive | 
23 | Cc1ccc(CC(CNC(=O)C(C)c2ccc(NS(C)(=O)=O)c(Cl)c2)COC(=O)C(C)(C)C)cc1C (configuration not stated) |  | Activity [3]: 16%
24 | COc1cc(C2(C(=O)NCC(COC(=O)C(C)(C)C)Cc3ccc(C)c(C)c3)CC2)ccc1NS(C)(=O)=O (configuration not stated) | inactive | 
25 | C[C@H](C(=O)NC[C@@H](COC(=O)C(C)(C)C)Cc1ccc(C(C)(C)C)cc1)c1ccc(NS(C)(=O)=O)c(F)c1 | inactive | Ki [5]: 6.26 nM
26 | C[C@H](C(=O)NC[C@H](COC(=O)C(C)(C)C)Cc1ccccc1)c1ccc(NS(C)(=O)=O)c(F)c1 | inactive | 
27 | COc1cc(C(C)C(=O)NCC(COC(=O)C(C)(C)C)Cc2ccc(C(C)(C)C)cc2)ccc1NS(C)(=O)=O (configuration not stated) |  | Activity [6]: inactive; Activity [3]: 40%
28 | C[C@@H](C(=O)NC[C@@H](COC(=O)C(C)(C)C)Cc1ccc(C(C)(C)C)cc1)c1ccc(NS(C)(=O)=O)c(F)c1 |  | Activity [3]: 9%
29 | C[C@@H](C(=O)NC[C@H](COC(=O)C(C)(C)C)Cc1ccccc1)c1ccc(NS(C)(=O)=O)c(F)c1 | inactive | 
30 | COc1cc(C(C)(C)C(=O)NCC(COC(=O)C(C)(C)C)Cc2ccc(C)c(C)c2)ccc1NS(C)(=O)=O (configuration not stated) | inactive | 
